Records with an inconclusive call do not appear. Calls of active or inactive are those of the source.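 Rule for the calls: active = converged dose curve in at least two of three replicates, even with few points beside the midpoint; inactive = the rest, inconclusive results apart.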

For this assay, the target named is Solute carrier family 12 member 5 (Homo sapiens) (UniProt Q9H2X9). Kind of assay: KCC2 cotransporter modulators, thallium uptake, dose response, cell-based, HEK293-KCC2, thallium flux, FluoZin2, sodium-free, assay 3 (AID 1737). Particulars: HEK293-KCC2, thallium flux FluoZin2 fluorescence, Na-free. In short, it runs like this: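 System: KCC2-expressing HEK cells; measured by: FluoZin2 fluorescence, 480/540 nm; also added: thallium sulfate stimulus; repeats: triplicate wells per dose, each replicate fitted separately; compound: 11 doses, 3-fold steps, 30 µM top; control set: bumetanide as positive control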
Solute carrier family 12 member 5 (Homo sapiens), sequence (Q9H2X9 whole entry, looked up): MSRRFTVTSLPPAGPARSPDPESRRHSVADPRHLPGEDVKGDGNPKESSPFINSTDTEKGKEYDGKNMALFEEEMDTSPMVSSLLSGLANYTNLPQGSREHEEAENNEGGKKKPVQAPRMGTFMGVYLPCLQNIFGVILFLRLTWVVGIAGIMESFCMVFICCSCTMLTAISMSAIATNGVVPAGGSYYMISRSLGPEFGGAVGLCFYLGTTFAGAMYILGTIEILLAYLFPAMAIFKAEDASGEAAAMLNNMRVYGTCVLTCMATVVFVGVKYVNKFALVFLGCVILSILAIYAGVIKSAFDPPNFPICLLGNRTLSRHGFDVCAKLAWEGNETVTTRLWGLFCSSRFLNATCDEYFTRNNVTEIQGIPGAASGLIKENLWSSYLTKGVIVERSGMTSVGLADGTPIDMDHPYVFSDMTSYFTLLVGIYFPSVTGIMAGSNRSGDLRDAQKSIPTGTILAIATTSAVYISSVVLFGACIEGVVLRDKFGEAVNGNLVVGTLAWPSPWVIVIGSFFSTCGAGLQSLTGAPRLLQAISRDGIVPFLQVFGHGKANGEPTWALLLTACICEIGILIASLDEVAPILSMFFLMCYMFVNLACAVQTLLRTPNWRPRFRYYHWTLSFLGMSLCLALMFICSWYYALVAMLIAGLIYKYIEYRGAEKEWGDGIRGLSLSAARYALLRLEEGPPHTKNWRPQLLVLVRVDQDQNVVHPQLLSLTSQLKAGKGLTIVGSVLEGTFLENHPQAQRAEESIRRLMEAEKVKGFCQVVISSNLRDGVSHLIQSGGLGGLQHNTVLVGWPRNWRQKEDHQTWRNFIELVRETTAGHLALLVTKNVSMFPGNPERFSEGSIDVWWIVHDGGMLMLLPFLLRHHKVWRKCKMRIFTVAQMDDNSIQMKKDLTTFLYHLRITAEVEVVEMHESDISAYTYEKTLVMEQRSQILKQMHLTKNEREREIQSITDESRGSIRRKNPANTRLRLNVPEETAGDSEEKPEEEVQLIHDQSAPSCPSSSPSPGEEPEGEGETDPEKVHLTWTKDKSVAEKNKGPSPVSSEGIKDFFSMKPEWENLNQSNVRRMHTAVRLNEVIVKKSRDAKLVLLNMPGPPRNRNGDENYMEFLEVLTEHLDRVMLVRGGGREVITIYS

As usually defined, the EC50 is the concentration at which the effect is half-maximal. As to `O=c1c2ccccc2[nH]c(=S)n1CCN1CCC(=C(c2ccc(F)cc2)c2ccc(F)cc2)CC1`, the EC50 entry was “inactive”.

Consider `Cc1ccc(-c2n[nH]c(=S)n2/N=C/C=C\c2ccccc2[N+](=O)[O-])cc1`, for which the EC50 result is “inactive”.

`NC(=S)N=Nc1c(O)n(Cc2ccccc2)c2ccccc12`: the EC50 entry was “inactive”.

`O=C(NC(=S)Nc1cccc2cccnc12)c1cccs1`: the EC50 result is “inactive”.

`Fc1cccc(F)c1/C=N/NC(=S)Nc1cccnc1`: the EC50 entry was “inactive”.

For the compound `O=C(NC(=S)Nc1ccc2c(c1)OCO2)c1ccc(Cl)cc1`, the EC50 result is “inactive”.

Turning to `COc1ccc(N2C(=S)N=C(Nc3cccc(C)c3)C23CCCCC3)cc1`, the EC50 was 417 nM.

Regarding `O=[N+]([O-])c1ccc(-c2cn(-c3ccccc3F)c(=S)[nH]2)cc1`, the EC50 is 318 nM.

For the compound `COc1cccc(/C=c2\s/c(=C/C(=O)c3ccc(C)cc3)[nH]c2=O)c1OC`, the EC50 entry is “inactive”.

`COc1ccc(-c2nnc(-c3ccc(OCC(C)C)cc3)o2)cc1`: the EC50 entry was “inactive”.

For the compound `O=[N+]([O-])c1ccccc1/C=C/C=N/n1c(-c2ccc(Cl)cc2)n[nH]c1=S`, the EC50 entry is “inactive”.

Take `CC(=O)c1cccc(NC(=S)NC(=O)c2ccc(C)cc2)c1`: the EC50 is 288 nM.

Consider `CCOc1cccc(C(=O)NC(=S)Nc2cccc(C)c2)c1`, for which the EC50 entry is “inactive”.

Take `Cc1onc(-c2ccccc2Cl)c1C(=O)NC(=S)Nc1ccc(C(C)C)cc1`: the EC50 entry is “inactive”.

For the origin of these results see PubChem BioAssay AID1737 (Vanderbilt High Throughput Screening Facility, 2009).
